EBI2 block: EBI2 receptor antagonists, beta-arrestin recruitment, primary screen, cell-based, luminescence, 7a,25-OHC stimulation, uHTS; G-protein coupled receptor 183 (Homo sapiens), P32249; 7a,25-OHC stimulated; AID 651636, 2012; hit rate 0.81% among 360,000; inhibition, % at 5 µM; in the data active = inhibition above about 38%;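 note: enzyme fragment complementation signal reports receptor beta-arrestin coupling in cells; 0% = agonist plus DMSO wells and 100% = wells without agonist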
APJ ag: agonists of human apelin receptor APJ, primary screen, CHO-K1 cells, PathHunter beta-arrestin, luminescence; P35414; 0% DMSO wells, 100% apelin; activation, % at 20 µM; hit rate 0.11% among 330,000; AID 2520, 2010;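 active = activation more than six SD over the plate average, tested at 20 µM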;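 note: 0% = DMSO alone and 100% = apelin-13 at 10 nM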
Target sequence (P35414 whole entry, looked up): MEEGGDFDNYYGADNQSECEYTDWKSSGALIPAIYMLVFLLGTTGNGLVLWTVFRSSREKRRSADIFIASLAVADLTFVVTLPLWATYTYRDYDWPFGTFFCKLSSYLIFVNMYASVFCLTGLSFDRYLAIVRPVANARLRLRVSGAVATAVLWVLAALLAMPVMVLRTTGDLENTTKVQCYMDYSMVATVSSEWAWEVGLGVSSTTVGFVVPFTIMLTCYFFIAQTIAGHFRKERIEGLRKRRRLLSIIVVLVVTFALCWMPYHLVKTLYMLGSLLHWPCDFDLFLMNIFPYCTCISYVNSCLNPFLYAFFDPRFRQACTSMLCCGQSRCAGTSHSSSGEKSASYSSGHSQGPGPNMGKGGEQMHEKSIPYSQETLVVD
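system = engineered CHO-K1 APJ arrestin reporter cells | input = 1000 cells per well | timing = overnight seeding, 90 min compound at 25 °C, 1 h detection | measured by = enzyme-fragment complementation luminescence | read-out = beta-arrestin recruitment to APJ as agonist activity, luminescent signal | control set = negative DMSO alone, positive Apelin-13 at 10 nM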
CXCR6 inh: CXCR6 receptor inhibitors, primary screen, cell-based, beta-arrestin, luminescence, CHO-K1 PathHunter, 1536-well; AID 602244, 2012; inhibition, % at 20 µM; hit rate 0.36% among 360,000; C-X-C chemokine receptor type 6 (Homo sapiens), O00574; in the data active = inhibition above about 34%, passing the limit was not always enough;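 note: antagonist mode with CXCL16 agonist at 10 nM final; 0% = 10 nM CXCL16 with DMSO and 100% = unstimulated wells without agonist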
APJ antagonist: antagonists of human apelin receptor APJ, primary screen, CHO-K1 cells, beta-arrestin complementation, luminescence. AID 2521, 2010. inhibition, % at 20 µM. hit rate 0.32% among 330,000;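 active = inhibition above about 40% at 20 µM, limit read from the data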;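 note: cells challenged with 10 nM apelin-13 agonist together with compound; plate controls were apelin-13 plus DMSO wells for no effect and DMSO wells lacking apelin-13 for full effect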
CCR6 antag: CCR6 receptor antagonists, primary screen, cell-based, CHO-K1, luminescence, beta-arrestin, uHTS; hit rate 0.49% among 340,000; inhibition, % at 20 µM; CHO-K1 CCR6 PathHunter beta-arrestin, CCL20-stimulated; C-C chemokine receptor type 6 (Homo sapiens), P51684;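 active = compounds whose inhibition of the agonist-driven luminescence signal at 20 µM reaches about 50%, limit read from the data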;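 note: cells stimulated with CCL20 at 14 nM final; plate controls were DMSO with CCL20 for no effect and DMSO without agonist for full effect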
EBI2 conf: EBI2 antagonist hit retest, beta-arrestin, confirmation, cell-based, single concentration, luminescence, 7a,25-OHC stimulation | shares compounds with EBI2 block | 7a,25-OHC antagonism | inhibition, % at 5 µM | hit rate 29% among 2,400 | AID 651997, 2013;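 active = inhibition of at least 50%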
EBI2 agonist: EBI2 agonist activity of antagonist hits, confirmation, counter-screen for EBI2 antagonist project, cell-based, single concentration, agonist mode, luminescence. EBI2-expressing cells, 60 min; 0% vehicle, 100% 7α,25-dihydroxycholesterol control. activation, % at 5 µM. 2,400 tested, under 10 active. shares compounds with EBI2 block;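 active = activation of at least 50%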
bGal counter: E. coli beta-galactosidase enzyme inhibition, confirmation, counter-screen for EBI2 antagonist project, biochemical, luminescence, single concentration. purified beta-galactosidase, luminescent Galacton Star, 15 min. inhibition, % at 5 µM. shares compounds with EBI2 block. hit rate 1% among 2,400;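 active = replicate-average signal at least 3 plate SD below neutral wells, shown as high inhibition, flagging enzyme-inhibiting false positives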;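 note: 0% = DMSO wells with enzyme and 100% = wells lacking enzyme; higher means stronger loss of beta-gal luminescence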
* hit, by the source's call; ! = not active in a repeat. Most compounds without a hit are left out; they make up all but 1.5% or so of the library.

`O=C(/C=C/c1ccccc1)N1CCN(C(=O)c2ccco2)CC1` gave EBI2 block 63*, APJ ag -1, CXCR6 inh 1, APJ antagonist -11, CCR6 antag 5, EBI2 conf 49, EBI2 agonist 1 and bGal counter 10.
For COc1ccc(C(=O)Nc2ccc(O)c3c(=O)cc(-c4cccc(Cl)c4)oc23)cc1 the results were EBI2 block 44*, APJ ag -6, CXCR6 inh 6, APJ antagonist 24, CCR6 antag 23, EBI2 conf 21, EBI2 agonist 0 and bGal counter 6.
`Cc1cc(C(=O)N/N=C/c2cccc([N+](=O)[O-])c2O)n[nH]1` gave EBI2 block -11, APJ ag -9, CXCR6 inh 30, APJ antagonist 23 and CCR6 antag 24.
`Cc1ccc(C2=CN(Cc3ccccc3)CCC2=O)cc1` gave EBI2 block 44*, APJ ag -2, CXCR6 inh -4, APJ antagonist -1, CCR6 antag 16, EBI2 conf 25, EBI2 agonist 2 and bGal counter 4.
`COc1cc(/C=C/c2ccc3cccc(O)c3n2)c(Br)cc1O` gave EBI2 block 0, APJ ag -5, CXCR6 inh 21 and APJ antagonist 17.
`CCc1ccc(/C=N/NC(=S)NCCc2ccccc2)cc1` gave EBI2 block 57*, APJ ag -5, CXCR6 inh 1, APJ antagonist 14, CCR6 antag 13, EBI2 conf 36, EBI2 agonist 0 and bGal counter -11.
Screening Cc1cccc(OCC(=O)N2CCN(c3nnc(-c4ccccc4)c4ccccc34)CC2)c1 returned EBI2 block 55*, APJ ag -2, CXCR6 inh 14, APJ antagonist 4, CCR6 antag 10, EBI2 conf 29, EBI2 agonist 3 and bGal counter 3.
For CC(C)COC(=O)N1CCN(S(=O)(=O)c2ccc3c(c2)CCC3)CC1 the results were EBI2 block -7, APJ ag -3, CXCR6 inh 11, APJ antagonist 16 and CCR6 antag 14.
Screening O=C(Nc1ccccc1)c1ccc2nc(-c3ccco3)c(-c3ccco3)nc2c1 returned EBI2 block 8, APJ ag -2, CXCR6 inh 9, APJ antagonist -7 and CCR6 antag 27.
For C#Cc1cccc(NC(=O)c2ccc3c(c2)C(=O)N(Cc2cccnc2)C3=O)c1 the results were EBI2 block 45*, APJ ag 10, CXCR6 inh -15, APJ antagonist -14, CCR6 antag -12, EBI2 conf 20, EBI2 agonist 1 and bGal counter 9.
C=CCNC(=S)Nc1cc(S(=O)(=O)N2CCOCC2)ccc1-n1cncn1 was read as EBI2 block -2, APJ ag 0, CXCR6 inh 13, APJ antagonist 9 and CCR6 antag 26.
Screening CC(C)c1ccc(C(=O)N2CCCCC2c2cc(C(=O)NCc3cccnc3)no2)cc1 (configuration not stated) returned EBI2 block 7 and CXCR6 inh 10.
For CC(=C/c1ccco1)/C=N/NC(=O)CSc1nnc(SCc2ccc(C)cc2)s1 the results were EBI2 block 59*, APJ ag 0, CXCR6 inh 8, APJ antagonist -33, CCR6 antag -15, EBI2 conf 20, EBI2 agonist -1 and bGal counter -9.

Screening results (PubChem BioAssay)
